An excerpt weighted towards active compounds, which were near 6.8% of everything screened.
HEK293 NFkB inh: inhibitors of the PMA/ionomycin-induced NF-kB reporter in HEK293 cells; HEK-293 NF-kB luciferase reporter, luminescence; inhibition, % at 3 µM; 62,000 tested, 0.21% active; AID 465;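 active means inhibition above the mean of all tested compounds plus 3 SD, cut at about 40% in these data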
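System – HEK-293 cells with stable firefly luciferase reporter driven by four HIV NF-kB elements · Doses – one dose, 3 µM · Schedule – 1 h compound pre-incubation, 16 h PMA/ionomycin at 37 °C · Technique – luminescence from luciferase substrate reagent · Measure – percent inhibition normalized per plate to DMSO and reference-inhibitor controls · Replicates – tested once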
MKP-1 inh: human dual specificity phosphatase 1 inhibition. AID 374. inhibition, %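 (compounds tested at a single concentration somewhere between 10 and 100 µM)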. 65,000 tested, 0.15% active. recombinant MKP-1, OMFP hydrolysis fluorescence. P28562;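 active means inhibition above about 50%, limit read from the data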
M1 agonist: agonists of M1 muscarinic receptor; CHO-M1 cells, Fluo-4 calcium fluorescence, agonist mode; hits give high values; B-score at 10 µM; 64,000 tested, 3% active; AID 626;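 active means fluorescence rise, raw or as B-score row- and column-corrected plate score, outside the 99.7% band of its plate's samples, either direction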
Her2 expr inh: lowers expression of human Her2 kinase | HER2 level % of control, % at 10 µM | 65,000 tested, 0.69% active | SKBR-3 HER2 protein level, AlphaScreen, 18-24 h; hits give low values | P04626;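 active means HER2 level under 5% of the carrier-only control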;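 further: lower value means stronger loss of Her2 protein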
Cdc25B inh: human M-phase inducer phosphatase 2 inhibition; P30305; recombinant Cdc25B, OMFP fluorescence Ex485/Em525; inhibition, %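 (compounds tested at 10 µM final in the well)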; 65,000 tested, 0.1% active; in the data active means inhibition above about 50%
Target sequence (P30305 whole entry, looked up): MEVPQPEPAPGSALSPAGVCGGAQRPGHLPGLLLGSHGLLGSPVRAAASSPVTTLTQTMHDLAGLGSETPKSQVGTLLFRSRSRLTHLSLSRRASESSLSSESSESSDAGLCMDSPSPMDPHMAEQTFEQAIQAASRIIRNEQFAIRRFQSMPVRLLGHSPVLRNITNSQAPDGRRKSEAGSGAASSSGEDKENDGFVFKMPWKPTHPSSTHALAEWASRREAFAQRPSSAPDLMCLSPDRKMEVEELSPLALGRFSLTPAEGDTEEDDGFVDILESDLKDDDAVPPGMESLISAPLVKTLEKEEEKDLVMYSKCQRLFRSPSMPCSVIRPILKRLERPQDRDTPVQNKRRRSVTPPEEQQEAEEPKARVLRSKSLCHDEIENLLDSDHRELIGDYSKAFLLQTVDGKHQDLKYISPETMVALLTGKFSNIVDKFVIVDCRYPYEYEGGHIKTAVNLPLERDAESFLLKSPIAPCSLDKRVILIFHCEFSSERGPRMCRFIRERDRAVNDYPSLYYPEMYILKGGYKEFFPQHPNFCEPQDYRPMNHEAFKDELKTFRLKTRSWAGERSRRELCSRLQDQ
M1 antagonist: blocks the rat M1 muscarinic receptor response to acetylcholine; 64,000 tested, 3.4% active; AID 628; B-score at 10 µM; P08482; CHO-M1 cells, Fluo-4 calcium, ACh EC80 antagonist mode; hits give low values;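 active means calcium fluorescence response, raw or row-and-column corrected B-score, differing from the plate sample mean either way at a set confidence level, mostly lower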
M1 antag conf: confirmation of rat M1 muscarinic receptor antagonists; shares compounds with M1 antagonist; CHO-M1 cells, Fluo-4 calcium, ACh EC80 antagonism; hits give low values; calcium response (max-min fluorescence) at 10 µM; 1,700 tested, 43% active; AID 677;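 active means calcium response below the same-plate mean of wells given acetylcholine alone at its 80%-effect dose, minus 3 SD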
mGluR4 antag: acts on human mGluR4 in M1 antagonist selectivity test; fluorescence response (max-min) at 10 µM; 1,700 tested, 0.9% active; AID 678; shares compounds with M1 antagonist; CHO-mGluR4 calcium flux, Fluo-4 fluorescence, glutamate EC80; hits give low values;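 active means fluorescence response below the plate's average for near-maximal glutamate wells, less 3 SD of those wells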;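 further: raw unnormalized fluorescence span taken in the window right after glutamate addition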
Numbers stand for hits; – = inactive; · = not tested or not shown.

SMILES	HEK293 NFkB inh	MKP-1 inh	M1 agonist	Her2 expr inh	Cdc25B inh	M1 antagonist	M1 antag conf	mGluR4 antag
CCOC(=O)CNC(=O)CSc1ncnc2c1cnn2-c1ccc(Cl)cc1	–	–	–	–	–	–	·	·
CCn1c(SCC(=O)N2CCOCC2)nc2c(c1=O)SC(C)C2 (configuration not stated)	–	–	–	–	–	–	·	·
CCc1c(O)nc(SCC(=O)Nc2ccccc2OC)[nH]c1=O	–	–	–	–	–	-1	–	–
CC(C)Sc1nc(SCC(=O)NCc2ccco2)c2c3c(sc2n1)COC(C)(C)C3	–	–	–	–	–	-1.9	–	–
S=c1[nH]nc(-c2ccncc2)n1Cc1ccco1	–	–	–	–	–	–	·	·
CC(C)Cn1c(N)c(C(=O)COC(=O)c2ccc3ccccc3n2)c(=O)n(C)c1=O	–	–	–	–	–	–	·	·
CCSc1nc2cc(OC)c(OC)cc2c(=O)n1CC	–	–	–	–	–	-3.1	–	–
Cc1csc(=N)n1CC(=O)N1CCc2ccccc21	–	–	–	–	–	–	·	·
CC1(C)CC(=O)C2=C(C1)OC(N)=C(C#N)C2C1CC=CCC1 (configuration not stated)	–	–	–	–	–	–	·	·
OC(CN1CCCCC1)CN(c1ccccc1)c1ccccc1 (configuration not stated)	–	–	–	–	–	-22	78	–
c1ccc(COc2ccc(Nc3ncnc4nc[nH]c34)cc2)cc1	–	–	–	–	–	–	·	·
CN(C)CCCOC(=O)Cc1ccc(Cl)cc1	–	–	–	–	–	-2.3	–	–
CCc1ccc(OCc2nnc(SCCN3CCOCC3)n2CC)cc1	–	–	–	–	–	-3.2	313	–
CCN(CCNS(=O)(=O)c1ccc2[nH]c(=O)sc2c1)c1ccccc1	–	–	–	–	–	-2.4	–	156
COc1cccc(C(c2nnnn2Cc2ccco2)N2CCN(c3cccc(C)c3C)CC2)c1OC (configuration not stated)	–	–	–	–	–	-4.3	–	–
COC(=O)C1=C(N)N(c2ccc(F)cc2)C2=C(C(=O)CCC2)C1c1ccc2c(c1)OCO2 (configuration not stated)	–	–	–	–	–	–	·	·
COc1cc2c(cc1OC)CN(Cc1ccc(OC)c(C)c1OC)CC2	–	–	–	–	–	-3.4	406	–
CCN1CCN(Cc2cc(=O)oc3cc(C)cc(C)c23)CC1	–	–	–	–	–	-1.2	461	–
Cc1cc(C)n(CC2CC(=O)N(c3ccc(Cl)c(Cl)c3)C2=O)n1 (configuration not stated)	·	–	–	–	–	-2.6	–	–
CN1CCc2c(c3ccccc3n2Cc2ccccc2)C1	–	–	–	–	–	-3.9	231	–
Cn1c(CCN2CCN(c3ccccc3)CC2)nc2cc(NC(=O)c3ccco3)ccc21	–	–	–	–	–	-5.5	125	–
COc1ccc(C2=Nn3c(nnc3-c3ccccn3)SC2)cc1OC	·	–	–	–	–	–	·	·
COC(=O)CC1Oc2ccccc2N(Cc2ccccc2)C1=O (configuration not stated)	–	–	–	–	–	-2.4	–	–
Cn1c(CCN2CCOCC2)nc2cc(NC(=O)COc3ccccc3)ccc21	–	–	–	–	–	-3.7	–	–
Cc1cc(C)c2c(CN3CCN(Cc4ccc5c(c4)OCO5)CC3)cc(=O)oc2c1	–	–	–	–	–	-10	61	–
Cc1ccc(-c2csc3ncn(/N=C/N(C)C)c(=O)c23)o1	–	–	–	–	–	–	·	·
COCCn1c(=NC(=O)c2ccc3c(c2)OCO3)c(C#N)cc2c(=O)n3cccc(C)c3nc21	–	–	–	–	–	–	·	·

Screens (PubChem)
